{"data": "Published values of several laboratories", "cell line": "RAW264.7", "note": "Each line is one published result; the experiments were not run side by side."}
{"Structure (SMILES)": "[H]/N=C(/NC)NCCC[C@H](N)C(=O)O", "assay": "NO release, inhibitor, Griess", "setting": "250 µg/mL, 24 h, LPS-stimulated", "endpoint": "inhibition", "value": "97.1%"}
{"Structure (SMILES)": "C=C1CC[C@@H]2[C@](C)(CO)[C@H](O)CC[C@@]2(C)[C@@H]1C/C=C1/C(=O)OC[C@H]1O", "assay": "NO release, inhibitor, Griess", "setting": "24 h, LPS-stimulated", "endpoint": "IC50", "value": "48.6 µM"}
{"Structure (SMILES)": "COc1ccc(C[C@H](N)C(=O)N[C@H]2[C@@H](O)[C@H](n3cnc4c(N(C)C)ncnc43)O[C@@H]2CO)cc1", "assay": "cell growth or viability, resazurin", "setting": "72 h", "endpoint": "IC50", "value": "1.54 µM"}
{"Structure (SMILES)": "C[C@]12C=CC(=O)C=C1CC[C@@H]1[C@@H]2[C@@H](O)C[C@@]2(C)[C@H]1CC[C@]2(O)C(=O)CO", "assay": "NO release, inhibitor, Griess", "setting": "24 h, LPS-stimulated", "endpoint": "IC50", "value": "0.2 µg/mL"}
{"Structure (SMILES)": "CCOc1ccc(Nc2c3c(nc4ccccc24)CCC3)cc1", "assay": "cell growth or viability, resazurin", "setting": "72 h", "endpoint": "IC50", "value": "38.4 µM"}
{"Structure (SMILES)": "COc1ccc2c(c1)c(CC(=O)O)c(C)n2C(=O)c1ccc(Cl)cc1", "assay": "NO release, inhibitor, Griess", "setting": "24 h, LPS-stimulated", "endpoint": "IC50", "value": "26.5 µM"}
{"Structure (SMILES)": "C[C@@H]1C[C@H]2[C@@H]3CCC4=CC(=O)C=C[C@]4(C)[C@@]3(F)[C@@H](O)C[C@]2(C)[C@@]1(O)C(=O)CO", "assay": "NO release, inhibitor, Griess", "setting": "LPS-stimulated", "endpoint": "IC50", "value": "13.1 µM"}
{"Structure (SMILES)": "[H]/N=C(/NC)NCCC[C@H](N)C(=O)O", "assay": "NO release, inhibitor, Griess", "setting": "LPS-stimulated", "endpoint": "IC50", "value": "21.8 µM"}
